A selection: hits, their analogues and other compounds. The true share with any hit is near 1.3%.
CHT block – inhibitors of human choline transporter CHT. High affinity choline transporter 1 (Homo sapiens), Q9GZV3. CHT-expressing cells, membrane potential dye, choline response; active compounds read low. B-score at 10 µM. hit rate 0.86% among 310,000. AID 488975, 2010;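 active means B-score over 3 SD under the library average, and starting fluorescence ratio not unusually high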;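 further: choline stimulus applied at its EC90 after an EC20 pre-addition; B-score computed on integrated fluorescence ratio after choline addition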
procasp3 activ – activators of human procaspase-3 D3A mutant, primary screen, biochemical, absorbance, PC-3 D3A mutant, single concentration; recombinant procaspase-3 D3A, Ac-DEVD-pNA absorbance 405 nm; activation, % at 8.5 µM; hit rate 0.11% among 330,000; AID 463141, 2010;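 active means activation above the mean of all tested compounds plus 3 SD, cut at about 21% in these data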
Target sequence (P42574 whole entry D9A/D28A/D175A): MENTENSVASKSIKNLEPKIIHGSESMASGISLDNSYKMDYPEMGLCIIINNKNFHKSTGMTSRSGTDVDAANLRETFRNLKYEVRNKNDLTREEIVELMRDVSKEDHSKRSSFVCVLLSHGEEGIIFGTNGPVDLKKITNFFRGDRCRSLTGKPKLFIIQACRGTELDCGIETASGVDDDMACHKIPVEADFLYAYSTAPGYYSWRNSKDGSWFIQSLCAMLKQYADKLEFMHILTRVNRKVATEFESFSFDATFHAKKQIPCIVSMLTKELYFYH
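assay system = Procaspase-3 D3A mutant | signal = absorbance at 405 nm, 0 and 120 min | times = 1 h preincubation plus 2 h reaction at 25 °C | repeats = single replicate | read-out = % activation between DMSO and enzyme-spiked controls | medium = Zinc-free HEPES saline buffer with Triton X-100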
proCasp7 act – procaspase-7 activators, primary screen, counter-screen for procaspase-3 activator project, biochemical, absorbance, HTS, human | Caspase-7 (Homo sapiens), P55210 | recombinant procaspase-7, Ac-DEVD-pNA absorbance 405 nm; D23A/D198A/D206A triple mutant, cannot self-cleave; scale: DMSO 0, 5 µM enzyme 100 | activation, % at 8.5 µM | hit rate 0.093% among 330,000;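 active means percent activation above the screen-wide mean plus 3 SD, cut at about 25% in these data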
Target sequence (P55210 whole entry D23A/D198A/D206A): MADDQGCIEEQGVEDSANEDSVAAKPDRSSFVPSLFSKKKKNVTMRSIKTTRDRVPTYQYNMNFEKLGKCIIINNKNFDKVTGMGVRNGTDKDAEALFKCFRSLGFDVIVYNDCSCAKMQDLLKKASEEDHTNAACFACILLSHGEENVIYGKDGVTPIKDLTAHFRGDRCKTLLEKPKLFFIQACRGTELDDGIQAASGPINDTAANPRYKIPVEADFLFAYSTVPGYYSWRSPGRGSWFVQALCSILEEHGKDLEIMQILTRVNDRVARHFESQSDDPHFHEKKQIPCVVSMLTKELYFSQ
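System: Procaspase-7 triple mutant (PC-7 D3A); measure: % activation from two-timepoint absorbance difference, scaled to controls; times: 1 h compound preincubation, 2 h substrate cleavage, 25 °C; also added: Ac-DEVD-pNA substrate, 400 µM as added; measured by: Epi-absorbance of released pNA at 405 nm, two timepoints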
CHT PAM – CHT positive allosteric modulators, primary screen, cell-based, membrane potential dye, choline EC20. High affinity choline transporter 1 (Homo sapiens), Q9GZV3. CHT-expressing cells; active compounds read high; LV-AA mutant CHT in HEK293 cells. B-score at 10 µM. hit rate 0.49% among 310,000;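 active means initial fluorescence not abnormally high and integrated response B-score, plate-corrected, over 3 SD above library mean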
PC3 D3A act – procaspase-3 activators, counter-screen for dual procaspase-3/7 activator project, biochemical, absorbance, PC-3 D3A mutant, human; activation, % at 8.5 µM; AID 493114, 2011; shares compounds with proCasp7 act; recombinant PC-3 D3A, Ac-DEVD-pNA absorbance 405 nm; aspartates 9, 28, 175 changed to alanine; 100% = enzyme control; 290 tested, under 10 active;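 active means mean percent activation across triplicates above a set limit taken from the earlier primary procaspase-3 screen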
Procasp7 act – activation of procaspase-7 enzyme – biochemical, absorbance, human, dual procaspase-3/-7 activator project, confirmation. shares compounds with proCasp7 act. recombinant procaspase-7, Ac-DEVD-pNA absorbance 405 nm; D23A/D198A/D206A mutant that cannot self-cleave. activation, % at 8.5 µM. 290 tested, under 10 active. AID 493115, 2011;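 active means mean activation above a set limit carried over from the earlier primary screen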
CHT inh conf – CHT inhibitors, confirmation, cell-based, membrane potential dye, duplicate; AID 493221, 2011; hit rate 70% among 2,400; shares compounds with CHT block; CHT activity remaining % of control (active compounds read low), % at 10 µM; CHT-expressing cells, choline membrane potential dye; LV-to-AA substituted CHT, HEK293 cells;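 active means choline transporter activity left, mean of duplicates at 10 µM, below buffer-only control mean minus 3 SD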;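 further: depolarization triggered by choline at its EC90 following an EC20 pre-addition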
HEK293 CHT ctr – membrane potential effects in parental HEK293, counter-screen for CHT inhibitor project, cell-based, membrane potential dye | membrane potential ratio readout (active if shifted either direction beyond buffer ±3SD; no single direction) at 10 µM | shares compounds with CHT block | AID 493222, 2011 | choline response; active = decrease or increase beyond buffer ±3SD | hit rate 4% among 2,400;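 further: parental cells lack the transporter so any hit is non-specific; ratio is peak minus trough fluorescence over baseline after EC90 choline challenge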
CHT activ conf – CHT activators, confirmation, cell-based, membrane potential dye, duplicate | CHT-expressing cells, membrane potential dye fluorescence (FDSS); % of choline EC20–EC90 response window; HEK293 expressing CHT LV-AA mutant; choline added at its EC20 | hit rate 91% among 2,500 | shares compounds with CHT PAM | activation, % at 10 µM;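 active means primary screen active, with duplicate mean activation above negative control mean plus 3 SD, cut at about 11% in these data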
HEK293 MP dye – membrane potential response in parental HEK293 cells, counter-screen for CHT activator project, cell-based, membrane potential dye | shares compounds with CHT PAM | membrane potential dye fluorescence (FDSS); measured after EC20 choline addition | ratio readout change at 10 µM, hits read low | hit rate 62% among 2,500;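 active means duplicate-averaged ratio beyond 3 SD from buffer wells, up or down, though filed actives are nearly all decreases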
Large screens that a line does not name were inactive (follow-up assays come after a bar, where shown).

c1ccc(CN2CCC(Nc3nc(-c4ccccc4)nc4ccccc34)CC2)cc1	CHT block -6.26 | CHT inh conf inactive | HEK293 CHT ctr inactive
Cc1ccc(Oc2ccc(S(=O)(=O)NCC(C)(C)N3CCOCC3)cc2)cc1	CHT block -6.4 | CHT inh conf 39.8% | HEK293 CHT ctr inactive
COc1cccc2sc(N(CCN(C)C)C(=O)c3ccc4c(c3)CCCC4)nc12	CHT block -10 | CHT inh conf 18% | HEK293 CHT ctr inactive
O=[N+]([O-])c1cc([N+](=O)[O-])c2cccnc2c1Oc1ccccc1O	CHT block -7 | CHT inh conf 45% | HEK293 CHT ctr inactive
Cc1ccccc1NC(=O)CN(C)S(=O)(=O)c1ccc(-c2ccc(=O)[nH]n2)s1	none
CCC(C)c1ccc(NC(=S)NC(C)C2CCCO2)cc1 (stereo not given)	CHT block -8.32 | CHT inh conf 47.1% | HEK293 CHT ctr inactive
Cc1ccc(-c2nc(CNC(=O)c3cc(C)on3)cs2)cc1	none
O=C(NCCCN1CCOCC1)c1ccc(Cl)c(S(=O)(=O)N2CCCCCC2)c1	CHT block -8.3 | CHT inh conf 37% | HEK293 CHT ctr inactive
CC(=O)c1cccc(OCC(=O)N(C)CC(=O)NCc2ccco2)c1	none (no result: CHT block, CHT PAM)
CCc1ccc(OCC(=O)OCC(=O)c2ccc3c(c2)NC(=O)CO3)cc1	none
COc1ccc(C2=NN(c3ccc(C(=O)O)cc3)C(c3ccc(OC)c(OC)c3)C2)cc1 (stereo not given)	CHT block -5.3 | CHT inh conf 62% | HEK293 CHT ctr inactive
CCN(CC)c1c([N+](=O)[O-])c(=O)n(CC)c2ccccc12	none
Cc1c2cnn(CC(=O)NCCN3CCOCC3)c(=O)c2c(C)n1Cc1ccccc1	none
CCN1CCN(c2ncnc3scc(-c4ccc(C)cc4)c23)CC1	CHT block -9.88 | CHT inh conf 22.2% | HEK293 CHT ctr inactive
Cc1ccc(S(=O)(=O)NC2=C(N3CCN(c4ccccc4F)CC3)C(=O)c3ccccc3C2=O)cc1	none
NC(=O)CCCn1c(C(=O)c2ccc(Cl)cc2)c2ccc([N+](=O)[O-])cc2[n+]1[O-]	none
CC(C)(C)N(NC(=O)Nc1ccccc1)C(=O)c1ccccc1	CHT block -6.1 | CHT inh conf inactive | HEK293 CHT ctr inactive
c1cc2c3c(cccc3c1)C(N1CCCCC1)=N2	CHT block -6 | CHT inh conf 65% | HEK293 CHT ctr 4.6
CCCN(CC(=O)Nc1ccccc1C)C(=O)CCN1C(=O)c2cccc([N+](=O)[O-])c2C1=O	none
Cn1cnnc1Sc1ccc(C(=O)NCCC(c2ccccc2)c2ccccc2)cc1[N+](=O)[O-]	CHT block -10 | CHT inh conf 32% | HEK293 CHT ctr inactive
CN(C)S(=O)(=O)c1cc(NC(=O)CNCc2ccccc2)ccc1Cl	none
CC(O)c1cccc(NC(=O)CC(c2ccccc2)c2ccccc2)c1 (stereo not given)	CHT block -7.5 | CHT inh conf 45% | HEK293 CHT ctr inactive
Cc1cc(NC(=O)CC2Oc3ccccc3NC2=O)ccc1Br (stereo not given)	none
C=CCNC(=O)CSc1nc2ccccc2c(=O)n1CCc1ccc(OC)c(OC)c1	none (no result: procasp3 activ, proCasp7 act)
Nc1scn[n+]1Cc1cccc2cccnc12	none
CCSc1nsc(NC(=O)Nc2ccccc2F)n1	none
N=c1n(Cc2ccccc2)c2ccccc2n1CC(O)COc1ccccc1 (stereo not given)	CHT block -9.78 | CHT inh conf 38.1% | HEK293 CHT ctr inactive
COc1ccc(S(=O)(=O)n2cccc2)cc1OC	none
CCOC(=O)CC1CCCCN1C(=O)c1cc(COc2cccc3cnccc23)on1 (stereo not given)	CHT block -5.4 | CHT inh conf 69% | HEK293 CHT ctr inactive
CN(CC(=O)Nc1ccc(Cl)c(C(F)(F)F)c1)C(=O)c1cc(-c2ccncc2)nc2ccccc12	none
CC(=O)Nc1ccc(N/C(N)=N/c2nc(C)cc(C)n2)cc1	none
Cc1cccc2sc(N(CCCN(C)C)C(=O)c3ccc(Cl)s3)nc12	CHT block -6.8 | CHT inh conf 27% | HEK293 CHT ctr inactive
CCOc1cc(C2C(C(=O)OC)=CN(Cc3ccc(Cl)cc3)C=C2C(=O)OC)ccc1O	procasp3 activ 27.4, proCasp7 act 56.1 | PC3 D3A act inactive | Procasp7 act inactive | CHT activ conf 20.4 | HEK293 MP dye inactive
C/C(=N\NC1=NCCN1)c1ccccc1	CHT block -6.5 | CHT inh conf 32% | HEK293 CHT ctr inactive
Cc1ccc(-c2nc3c(Cl)cc(Cl)cc3c(=O)n2O)cc1	CHT block -5.5 | CHT inh conf 46% | HEK293 CHT ctr inactive
O=C(Cc1ccc(S(=O)(=O)N2CCOCC2)s1)N1CCN(S(=O)(=O)c2ccc(Cl)cc2)CC1	none (no result: CHT block, CHT PAM)
Cc1cccc(NC2=C(NCCO)C(=O)c3ccccc3C2=O)c1	CHT block -7.7 | CHT inh conf 45% | HEK293 CHT ctr 2.5
